Measurements published in ChEMBL document CHEMBL4732140, “Single-step fluorescent probes to detect decrotonylation activity of HDACs through intramolecular reactions” (Eur J Med Chem, 2021).
The source made the active and inactive calls. No cut-off for these calls is given here.

How the values were obtained:
[1] = target: NAD-dependent protein deacylase sirtuin-5, mitochondrial (Homo sapiens) (UniProt Q9NXA8); assay: Substrate activity at recombinant human SIRT5 assessed as decrotonylation by measuring increase in fluorescence intensity at 10 uM in presence of NAD+ by fluorescence photometric method
Summary of the method: (§1)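 Recombinantly expressed, purified sirtuin (40 ng/μl) incubated with probe (10 μM, from 5 mM DMSO stock) and NAD+ at 37 °C in 20 mM HEPES pH 8.0 with 1 mM MgCl2, 2.7 mM KCl, 150 mM NaCl. Fluorescence read with excitation 480 nm, emission 545 nm.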

[2] = target: NAD-dependent protein deacylase sirtuin-6 (Homo sapiens) (UniProt Q8N6T7); assay: Substrate activity at recombinant human SIRT6 assessed as decrotonylation by measuring increase in fluorescence intensity at 10 uM in presence of NAD+ by fluorescence photometric method; summary of the method: as §1
[3] = target: T1, NAD-dependent protein deacetylase sirtuin-1 (Homo sapiens) (UniProt Q96EB6); assay: Substrate activity at recombinant human SIRT1 assessed as decrotonylation by measuring increase in fluorescence intensity at 10 uM in presence of NAD+ by fluorescence photometric method; summary of the method: as §1
T1 sequence (whole entry): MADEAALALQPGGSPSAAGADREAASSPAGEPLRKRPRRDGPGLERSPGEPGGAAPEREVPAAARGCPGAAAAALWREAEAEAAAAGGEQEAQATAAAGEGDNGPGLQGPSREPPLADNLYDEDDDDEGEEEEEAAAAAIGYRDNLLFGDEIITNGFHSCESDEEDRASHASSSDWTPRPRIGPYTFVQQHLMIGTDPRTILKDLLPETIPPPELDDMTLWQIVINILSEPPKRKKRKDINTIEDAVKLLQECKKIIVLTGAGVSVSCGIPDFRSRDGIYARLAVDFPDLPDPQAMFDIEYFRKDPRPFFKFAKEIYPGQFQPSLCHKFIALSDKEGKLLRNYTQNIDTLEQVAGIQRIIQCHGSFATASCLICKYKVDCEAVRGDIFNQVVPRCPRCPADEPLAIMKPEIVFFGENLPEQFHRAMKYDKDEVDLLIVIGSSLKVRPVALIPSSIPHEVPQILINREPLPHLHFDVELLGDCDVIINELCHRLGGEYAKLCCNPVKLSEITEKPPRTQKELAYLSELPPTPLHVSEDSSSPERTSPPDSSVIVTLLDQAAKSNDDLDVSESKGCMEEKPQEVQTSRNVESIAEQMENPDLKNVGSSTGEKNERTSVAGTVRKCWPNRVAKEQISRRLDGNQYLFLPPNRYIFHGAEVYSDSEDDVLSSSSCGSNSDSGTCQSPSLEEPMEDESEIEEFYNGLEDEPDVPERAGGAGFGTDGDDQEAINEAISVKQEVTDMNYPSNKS

[4] = target: T2, NAD-dependent protein deacetylase sirtuin-3, mitochondrial (Homo sapiens) (UniProt Q9NTG7); assay: Substrate activity at recombinant human SIRT3 assessed as decrotonylation by measuring increase in fluorescence intensity at 10 uM in presence of NAD+ by fluorescence photometric method; summary of the method: as §1
T2 sequence (whole entry): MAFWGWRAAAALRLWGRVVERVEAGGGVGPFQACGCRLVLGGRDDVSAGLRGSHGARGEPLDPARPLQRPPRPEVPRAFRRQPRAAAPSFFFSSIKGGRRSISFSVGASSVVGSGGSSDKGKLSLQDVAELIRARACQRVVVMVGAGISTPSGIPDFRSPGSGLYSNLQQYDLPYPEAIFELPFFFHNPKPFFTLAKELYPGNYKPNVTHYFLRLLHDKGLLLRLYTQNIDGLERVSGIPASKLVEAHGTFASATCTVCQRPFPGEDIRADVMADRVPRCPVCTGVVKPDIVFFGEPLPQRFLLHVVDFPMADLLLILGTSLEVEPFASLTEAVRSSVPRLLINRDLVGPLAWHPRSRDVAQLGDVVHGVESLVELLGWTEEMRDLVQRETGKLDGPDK

[5] = target: T3, NAD-dependent protein deacetylase sirtuin-2 (Homo sapiens) (UniProt Q8IXJ6); assay: Substrate activity at recombinant human SIRT2 assessed as decrotonylation by measuring increase in fluorescence intensity at 10 uM measured after 3 hrs in presence of NAD+ by fluorescence photometric method relative to control
T3 sequence (whole entry): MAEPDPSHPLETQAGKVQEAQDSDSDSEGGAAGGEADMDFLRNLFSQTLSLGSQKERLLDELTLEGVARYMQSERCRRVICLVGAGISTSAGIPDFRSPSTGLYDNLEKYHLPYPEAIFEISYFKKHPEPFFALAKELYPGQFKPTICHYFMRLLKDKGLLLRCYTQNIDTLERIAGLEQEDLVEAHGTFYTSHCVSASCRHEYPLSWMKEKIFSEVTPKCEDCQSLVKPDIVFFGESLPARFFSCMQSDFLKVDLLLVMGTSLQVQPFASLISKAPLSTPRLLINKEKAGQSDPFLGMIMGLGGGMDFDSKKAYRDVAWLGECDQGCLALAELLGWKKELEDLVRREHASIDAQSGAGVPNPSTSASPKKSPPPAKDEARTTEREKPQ
Summary of the method: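 Probe (10 μM) incubated 3 h at 37 °C with recombinant Sirt2 (40 ng/μl) and 200 μM NAD+ in 20 mM HEPES pH 8.0 with salts. Emission scanned 510–600 nm (excitation 480 nm, slit 5 nm). Signal compared with controls lacking enzyme and/or NAD+, and with probe alone; fold increase derived.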

[6] = target: T3, NAD-dependent protein deacetylase sirtuin-2 (Homo sapiens); assay: Substrate activity at recombinant human SIRT2 assessed as decrotonylation by measuring increase in fluorescence intensity at 10 uM in presence of NAD+ by fluorescence photometric method; details: time hrs <=3, TDE = time-dependent effect; summary of the method: as §1
[7] = target: T3, NAD-dependent protein deacetylase sirtuin-2 (Homo sapiens); assay: Substrate activity at recombinant human SIRT2 assessed as decrotonylation by measuring absorption peak for formation of N-NBD at 10 uM measured after 3 hrs in presence of NAD+ by UV-VS absorption spectra analysis
Summary of the method: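 Probe (10 μM, from 5 mM DMSO stock) reacted with recombinant purified Sirt2 (40 ng/μl) and 200 μM NAD+ in 20 mM HEPES pH 8.0 (1 mM MgCl2, 2.7 mM KCl, 150 mM NaCl) at 37 °C for 3 h. Absorbance spectra collected from 300 to 550 nm before and after the reaction.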

[8] = Binding affinity to cysteine at 10 uM by fluorescence photometric method
Summary of the method: (§2)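 Interferent test: probe at 10 μM treated with each species (amino acids, butylamine) at 100 μM, no enzyme; fluorescence spectra of the reaction mixtures recorded (excitation 480 nm).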

[9] = Binding affinity to lysine at 10 uM by fluorescence photometric method; summary of the method: as §2
[10] = Binding affinity to histidine at 10 uM by fluorescence photometric method; summary of the method: as §2

Chain of NAD-dependent protein deacylase sirtuin-5, mitochondrial (Homo sapiens) (Q9NXA8 37-310 limits assumed): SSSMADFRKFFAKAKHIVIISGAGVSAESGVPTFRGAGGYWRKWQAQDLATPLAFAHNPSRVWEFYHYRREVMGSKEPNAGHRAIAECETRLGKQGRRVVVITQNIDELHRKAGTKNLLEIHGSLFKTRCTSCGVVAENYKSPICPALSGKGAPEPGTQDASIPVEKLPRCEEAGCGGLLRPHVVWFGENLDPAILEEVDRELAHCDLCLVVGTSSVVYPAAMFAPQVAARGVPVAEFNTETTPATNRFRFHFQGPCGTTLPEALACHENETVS
Chain of NAD-dependent protein deacylase sirtuin-6 (Homo sapiens) (Q8N6T7 whole entry): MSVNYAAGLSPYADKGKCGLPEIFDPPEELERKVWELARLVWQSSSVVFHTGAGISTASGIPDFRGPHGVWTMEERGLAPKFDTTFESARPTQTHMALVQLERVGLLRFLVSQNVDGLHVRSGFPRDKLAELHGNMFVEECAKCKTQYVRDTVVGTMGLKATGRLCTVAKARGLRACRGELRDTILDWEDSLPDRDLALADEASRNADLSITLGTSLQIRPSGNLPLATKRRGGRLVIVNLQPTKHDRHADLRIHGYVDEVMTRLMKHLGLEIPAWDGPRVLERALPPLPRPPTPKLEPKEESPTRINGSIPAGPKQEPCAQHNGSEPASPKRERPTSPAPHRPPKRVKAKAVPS

Question: For `C/C=C/C(=O)NCCCC[C@H](NC(=O)CNC(=O)[C@H](CC(C)C)NC(C)=O)C(=O)NCCOCCOc1ccc([N+](=O)[O-])c2nonc12`, which Activity [1] is on record?
Answer: inactive

Question: What about the Activity [2] of the same compound?
Answer: inactive

Question: And the Activity [3]?
Answer: Active

Question: And the Activity [4]?
Answer: inactive

Question: For `C/C=C/C(=O)NCCCC[C@H](NC(=O)OC(C)(C)C)C(=O)NCCOCCOc1ccc([N+](=O)[O-])c2nonc12`, which Activity [1] is on record?
Answer: inactive

Question: And the fold change (FC) [5]?
Answer: 5

Question: What about the Activity [2] of the same compound?
Answer: inactive

Question: What about the Activity [6] of the same compound?
Answer: Tde

Question: And the Activity [7]?
Answer: 480 nm

Question: And the Activity [3]?
Answer: Active

Question: What about the Activity [8] of the same compound?
Answer: inactive

Question: And the Activity [4]?
Answer: inactive

Question: And the Activity [9]?
Answer: inactive

Question: And the Activity [10]?
Answer: inactive
